From PubChem BioAssay come the findings set out here.

Experiment [1] can be described thus: Her2 expression decrease, cell viability multiplex – SKBR3 breast tumor cells, AlphaScreen, ATP viability, primary screen (AID 461;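 active = Her2 level under about 52% in both replicate screens, with viability over 70% of control, limit read from the data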;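 as to Her2 level: lower value means less Her2 protein in the cells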;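 as to viability: percent of carrier control wells set as 100% viability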). The note with it: SKBR3 Her2 protein level, 18-24 h, measured here: SKBR3 viability, ATP luminescence, at 10 µM. Background: Bead proximity is the source of the signal in Alpha formats.
For experiment [2], the target named is Receptor tyrosine-protein kinase erbB-2 (Homo sapiens) (UniProt P04626). The description is as above. The note with it: 18-24 h, at 10 µM, stronger effect = lower value.
Experiment [3] can be described thus: reduced viability of SK-BR-3 breast cancer cells – cell-based, 24 h, human, pilot screen (AID 572).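 Also: compound exposure lasted between 18 and 24 h rather than exactly 24 h; 100% = carrier-treated control wells.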 The note with it: SK-BR-3 viability, CellTiter-Glo luminescence, at 10 µM, stronger effect = lower value. A general note: In ATP-based viability assays light output follows the ATP content of the culture.
Experiment [4] is described as follows: HUVEC growth inhibition – cell-based, human, primary screen (AID 575;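 active = viability at or below 30% in both replicate assays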;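 also: 100% = median of untreated cell wells with 0.1% DMSO on each plate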). The note with it: HUVEC proliferation, CellTiter-Glo luminescence, 72 h; at 10 µM; stronger effect = lower value. A digest of the protocol:
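material = primary HUVEC, no more than 12 passages | input = 1250 cells per well | controls = vehicle and MePR control wells | measured by = CTG luminescence | times = 72 h compound incubation | format = collagen-coated 384-well format | read-out = % viability vs DMSO wells | doses = single 10 µM dose, 0.1% DMSO, from 5x medium stock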

Experiment [5] in a line: H69AR cell proliferation blockers – human, duplicate replicates, primary screen (AID 580;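 active = viability at or under a set limit in both replicates, limit being median viability minus 3 SD, cut at about 48% in these data, passing the limit was not always enough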;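 also: 100% = mean luminescence of untreated wells and 0% = no signal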). The following applies: H69AR lung tumor cells viability, ATP luminescence, 72 h; at 10 µM; stronger effect = lower value.
Experiment [6] is described as follows: MRP1 drug-resistance reversers in H69AR cells – cell-based, doxorubicin co-treatment, pilot screen (AID 601;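 active = viability loss from added drug above about 55%, and viability with drug at most 40%, in both replicates, limit read from the data, passing the limit was not always enough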). The note with it: CellTiter-Glo, 72 h, at 10 µM; for differential viability (reversal): stronger effect = higher value.
Experiment [7] in a line: yeast transport mutant growth inhibition pilot in 384-well plates, post-Golgi transport modulator project (AID 636; in the data active = inhibition above about 31%). The following applies: absorbance 615 nm, about 18 h, stronger effect = higher value.
Experiment [8] in a line: growth suppression of yeast trafficking mutant, preliminary HTS, modulators of trafficking downstream of Golgi apparatus project, 1536-format plate, OD 615 nm (AID 637; in the data active = inhibition above about 30%). The note with it: yeast transport mutant growth, absorbance 615 nm, 18 h; stronger effect = higher value.
Where [9] appears, read: H69AR cells + 2 uM doxorubicin, measured here: viability with 2 uM doxorubicin, stronger effect = lower value.
[10] abbreviates: H69AR cells, compound alone cytotoxicity.

Activity calls are given as the source filed them.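 The calls were made as follows, unless noted: active = viability at or below 10% of carrier control in both of two separate runs; inconclusive = viability at or below 10% in only one of the two runs; inactive = the rest.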

Receptor tyrosine-protein kinase erbB-2 (Homo sapiens), sequence (P04626 whole entry, looked up): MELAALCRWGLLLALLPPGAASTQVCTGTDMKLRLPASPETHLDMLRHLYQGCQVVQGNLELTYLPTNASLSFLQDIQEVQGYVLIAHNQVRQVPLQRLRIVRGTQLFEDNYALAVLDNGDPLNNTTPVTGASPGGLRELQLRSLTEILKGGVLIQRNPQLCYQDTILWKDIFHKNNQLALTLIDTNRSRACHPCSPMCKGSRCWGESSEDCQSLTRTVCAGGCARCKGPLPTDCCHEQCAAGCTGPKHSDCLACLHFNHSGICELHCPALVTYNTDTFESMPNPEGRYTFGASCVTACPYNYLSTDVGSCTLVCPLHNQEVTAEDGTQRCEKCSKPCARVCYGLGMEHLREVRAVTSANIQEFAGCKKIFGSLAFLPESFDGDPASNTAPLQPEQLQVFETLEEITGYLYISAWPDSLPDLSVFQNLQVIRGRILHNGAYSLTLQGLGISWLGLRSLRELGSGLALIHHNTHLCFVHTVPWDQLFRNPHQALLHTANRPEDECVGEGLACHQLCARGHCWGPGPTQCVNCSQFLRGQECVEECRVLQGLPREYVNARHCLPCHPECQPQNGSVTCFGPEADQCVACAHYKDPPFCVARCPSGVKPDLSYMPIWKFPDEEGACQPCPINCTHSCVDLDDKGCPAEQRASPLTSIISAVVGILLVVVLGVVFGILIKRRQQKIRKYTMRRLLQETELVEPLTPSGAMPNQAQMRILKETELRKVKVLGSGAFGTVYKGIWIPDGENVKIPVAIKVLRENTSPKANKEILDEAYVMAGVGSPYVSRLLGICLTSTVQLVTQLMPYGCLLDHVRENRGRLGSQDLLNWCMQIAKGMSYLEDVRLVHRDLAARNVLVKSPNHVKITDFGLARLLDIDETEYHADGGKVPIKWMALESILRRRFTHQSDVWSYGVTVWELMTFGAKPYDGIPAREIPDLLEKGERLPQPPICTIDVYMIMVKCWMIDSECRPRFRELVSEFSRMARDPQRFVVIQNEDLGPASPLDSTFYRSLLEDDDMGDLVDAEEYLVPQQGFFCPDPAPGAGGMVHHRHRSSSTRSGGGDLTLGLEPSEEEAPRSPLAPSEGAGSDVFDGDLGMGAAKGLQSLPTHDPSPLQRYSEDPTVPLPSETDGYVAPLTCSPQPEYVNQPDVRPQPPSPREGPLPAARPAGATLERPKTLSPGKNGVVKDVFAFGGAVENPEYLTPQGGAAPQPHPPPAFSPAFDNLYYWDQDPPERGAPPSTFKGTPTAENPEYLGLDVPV

For `Cc1cc(Nc2ccc(N3CCC(C)CC3)cc2)n2ncnc2n1`, the viability in experiment [1] was 100%; in experiment [3], 100% (inactive); in experiment [4], 101% (inactive); in experiment [5], 77.6% (inactive); in experiment [6] (setting [9]), 79%; in experiment [6] (setting [10]), 77.6%. The Her2 level in experiment [2] was 110% (inactive). The differential viability (reversal) in experiment [6] (H69AR cells + 2 uM doxorubicin) is -1.35% (inactive). The values for the inhibition in experiment [7] and in experiment [8] were 5.62% (inactive) and 3.02% (inactive), respectively.
Take `N#Cc1c(N2C(=O)C3C4C=CC(C4)C3C2=O)sc2c1CCC2` (stereo not given): the viability was 91.5% in experiment [1]; 91.5% (inactive) in experiment [3]; 91% (inactive) in experiment [4]; 90.3% (inactive) in experiment [5]; 100% in experiment [6] (setting [9]); 90.3% in experiment [6] (setting [10]). In addition, the Her2 level in experiment [2] is 86.5% (inactive). In addition, the differential viability (reversal) in experiment [6] (H69AR cells + 2 uM doxorubicin) is -10.1% (inactive). For the same molecule, the values for the inhibition in experiment [7] and in experiment [8] were -5.07% (inactive) and -2.62% (inactive), respectively.
In the case of `Cc1ccc(-n2ncc3c(Nc4c(C)n(C)n(-c5ccccc5)c4=O)ncnc32)c(C)c1`, the viability in experiment [1] is 99%; in experiment [3], 99% (inactive); in experiment [4], 96.2% (inactive); in experiment [5], 92.3% (inactive); in experiment [6] (setting [9]), 83.2%; in experiment [6] (setting [10]), 92.3%. Also, the Her2 level in experiment [2] was 94.5% (inactive). Moreover, the differential viability (reversal) in experiment [6] (H69AR cells + 2 uM doxorubicin) is 9.15% (inactive). For the same molecule, the results for the inhibition in experiment [7] and in experiment [8] were -4.8% (inactive) and 1.45% (inactive), respectively.
For `Cc1cc(C)n(CC(=O)n2c3c(c4ccccc42)CCCC3)n1`, the viability is 116% in experiment [1]; 116% (inactive) in experiment [3]; 75.3% (inactive) in experiment [4]; 74.4% (inactive) in experiment [5]; 81.4% in experiment [6] (setting [9]); 74.4% in experiment [6] (setting [10]). The Her2 level in experiment [2] was 117% (inactive). Moreover, in experiment [6] (H69AR cells + 2 uM doxorubicin), the differential viability (reversal) was -6.97% (inactive). For the same molecule, the inhibition in experiment [7] is -5.53% (inactive); in experiment [8], 3.77% (inactive).
On to `CCOC(=O)c1oc2ccccc2c1NC(=O)COC`, for which the viability is 108% in experiment [1]; 108% (inactive) in experiment [3]; 99.5% (inactive) in experiment [4]; 102% (inactive) in experiment [5]; 93.2% in experiment [6] (setting [9]); 102% in experiment [6] (setting [10]). In experiment [2], the Her2 level is 91.5% (inactive). In experiment [6] (H69AR cells + 2 uM doxorubicin), the differential viability (reversal) is 9.07% (inactive). For the same molecule, the inhibition was -4.73% (inactive) in experiment [7] and -3.93% (inactive) in experiment [8].
Consider `CCOC(=O)c1ccc(-c2c(C(=O)OCC)oc3cc(O)c(CC)cc3c2=O)o1`, for which the viability in experiment [1] is 96.5%; in experiment [3], 96.5% (inactive); in experiment [4], 76.6% (inactive); in experiment [5], 83.3% (inactive); in experiment [6] (setting [9]), 103%; in experiment [6] (setting [10]), 83.3%. Further, in experiment [2], the Her2 level was 88.5% (inactive). In experiment [6] (H69AR cells + 2 uM doxorubicin), the differential viability (reversal) was -19.3% (inactive). Also, the inhibition was -3.42% (inactive) in experiment [7] and 11.6% (inactive) in experiment [8].
On to `Cc1nc2ncnn2c(N2CCC(C(=O)NC3CCCC3)CC2)c1Cc1ccccc1`, for which the viability is 88% in experiment [1]; 88% (inactive) in experiment [3]; 91.5% (inactive) in experiment [4]; 73.6% (inactive) in experiment [5]; 35.8% in experiment [6] (setting [9]); 73.6% in experiment [6] (setting [10]). Also, the Her2 level in experiment [2] is 95% (inactive). In experiment [6] (H69AR cells + 2 uM doxorubicin), the differential viability (reversal) was 37.8% (inactive). In addition, the inhibition in experiment [7] was -5.48% (inactive); in experiment [8] it was -4.76% (inactive).
In the case of `O=C(NCc1ccco1)c1cnn2c(C(F)(F)F)cc(-c3ccco3)nc12`, the viability was 86.5% in experiment [1]; 86.5% (inactive) in experiment [3]; 92.9% (inactive) in experiment [4]; 71.8% (inactive) in experiment [5]; 71.7% in experiment [6] (setting [9]); 71.8% in experiment [6] (setting [10]). For the same molecule, the Her2 level in experiment [2] is 74.5% (inactive). In addition, in experiment [6] (H69AR cells + 2 uM doxorubicin), the differential viability (reversal) was 0.17% (inactive). Moreover, the inhibition in experiment [7] is -7.26% (inactive); in experiment [8], 1.9% (inactive).
In the case of `CCn1c(=O)n(CC(=O)Nc2cc(OC)ccc2OC)c(=O)c2ccccc21`, the viability in experiment [1] was 110%; in experiment [3], 110% (inactive); in experiment [4], 86% (inactive); in experiment [5], 87.4% (inactive); in experiment [6] (setting [9]), 69.7%; in experiment [6] (setting [10]) it was 87.4%. In experiment [2], the Her2 level is 77% (inactive). Moreover, in experiment [6] (H69AR cells + 2 uM doxorubicin), the differential viability (reversal) is 17.7% (inactive). For the same molecule, the inhibition in experiment [7] is -0.66% (inactive); in experiment [8], -0.32% (inactive).
Consider `COc1cccc(N2CCN(Cc3nc(N)nc(Nc4ccccc4OC)n3)CC2)c1`, for which the viability in experiment [1] is 124%; in experiment [3], 124% (inactive); in experiment [4], 107% (inactive); in experiment [5] it was 77.4% (inactive); in experiment [6] (setting [9]), 84.4%; in experiment [6] (setting [10]) it was 77.4%. Further, the Her2 level in experiment [2] was 92% (inactive). Also, the differential viability (reversal) in experiment [6] (H69AR cells + 2 uM doxorubicin) is -7.01% (inactive). Besides, the inhibition in experiment [7] is -3.95% (inactive); in experiment [8], 1.13% (inactive).
Take `CC(C)Oc1ccc(-c2nn(-c3ccccc3)cc2/C=c2\sc3ncnn3c2=O)cc1`: the viability was 84% in experiment [1]; 84% (inactive) in experiment [3]; 71.5% (inactive) in experiment [4]; 98.1% (inactive) in experiment [5]; 89.9% in experiment [6] (setting [9]); 98.1% in experiment [6] (setting [10]). For the same molecule, the Her2 level in experiment [2] is 106% (inactive). Further, the differential viability (reversal) in experiment [6] (H69AR cells + 2 uM doxorubicin) was 8.19% (inactive). Moreover, the inhibition was 5.92% (inactive) in experiment [7] and -1.82% (inactive) in experiment [8].
Take `CCNCCNC(=O)c1c(O)c2ccccc2n(CC)c1=O`: the viability in experiment [1] was 126%; in experiment [3] it was 126% (inactive); in experiment [4], 84.7% (inactive); in experiment [5], 89.1% (inactive); in experiment [6] (setting [9]) it was 84.3%; in experiment [6] (setting [10]), 89.1%. Also, the Her2 level in experiment [2] is 90.5% (inactive). For the same molecule, the differential viability (reversal) in experiment [6] (H69AR cells + 2 uM doxorubicin) is 4.78% (inactive). For the same molecule, the figures for the inhibition in experiment [7] and in experiment [8] were -4.87% (inactive) and 0.81% (inactive), respectively.
With `COc1cc(NC(=O)NC(C)(C(F)(F)F)C(F)(F)F)cc(OC)c1OC`, the viability in experiment [1] was 138%; in experiment [3], 138% (inactive); in experiment [4] it was 91.1% (inactive); in experiment [5] it was 99.5% (inactive); in experiment [6] (setting [9]), 102%; in experiment [6] (setting [10]), 99.5%. In experiment [2], the Her2 level was 106% (inactive). Moreover, the differential viability (reversal) in experiment [6] (H69AR cells + 2 uM doxorubicin) was -2.39% (inactive). Further, the inhibition in experiment [7] is -4.08% (inactive); in experiment [8], 11.3% (inactive).
With `Cc1c(NC(=O)C2(c3ccccc3)CCOCC2)c(=O)n(-c2ccccc2)n1C`, the viability in experiment [1] is 92.5%; in experiment [3], 92.5% (inactive); in experiment [4], 113% (inactive); in experiment [5], 93.6% (inactive); in experiment [6] (setting [9]) it was 97.3%; in experiment [6] (setting [10]), 93.6%. In addition, the Her2 level in experiment [2] is 92% (inactive). Besides, in experiment [6] (H69AR cells + 2 uM doxorubicin), the differential viability (reversal) was -3.73% (inactive). Also, the inhibition in experiment [7] is -3.07% (inactive); in experiment [8] it was -4.76% (inactive).
In the case of `O=C1OCCC1Sc1ncnc2sc3c(c12)CCC3` (stereo not given), the viability in experiment [1] was 95.5%; in experiment [3], 95.5% (inactive); in experiment [4] it was 97.6% (inactive); in experiment [5], 104% (inactive); in experiment [6] (setting [9]) it was 91.9%; in experiment [6] (setting [10]), 104%. Further, in experiment [2], the Her2 level was 84.5% (inactive). Besides, the differential viability (reversal) in experiment [6] (H69AR cells + 2 uM doxorubicin) is 11.8% (inactive). In addition, the values for the inhibition in experiment [7] and in experiment [8] were -4.67% (inactive) and -0.32% (inactive), respectively.

In general, viability refers to a read-out of living cells in per cent, often relative to untreated cells. Broadly, the inhibition is the change of the read-out against control, counted positive when it falls.
